Three molecules from ChEMBL document CHEMBL3525939, “Organic cation transporter-mediated renal secretion of ipratropium and tiotropium in rats and humans” (Drug Metab Dispos, 2011) can be followed below.

In one data set the target is T1, Oct1 (Slc22a1) (Rattus norvegicus, UniProt Q63089).
T1 sequence (Q63089 whole entry): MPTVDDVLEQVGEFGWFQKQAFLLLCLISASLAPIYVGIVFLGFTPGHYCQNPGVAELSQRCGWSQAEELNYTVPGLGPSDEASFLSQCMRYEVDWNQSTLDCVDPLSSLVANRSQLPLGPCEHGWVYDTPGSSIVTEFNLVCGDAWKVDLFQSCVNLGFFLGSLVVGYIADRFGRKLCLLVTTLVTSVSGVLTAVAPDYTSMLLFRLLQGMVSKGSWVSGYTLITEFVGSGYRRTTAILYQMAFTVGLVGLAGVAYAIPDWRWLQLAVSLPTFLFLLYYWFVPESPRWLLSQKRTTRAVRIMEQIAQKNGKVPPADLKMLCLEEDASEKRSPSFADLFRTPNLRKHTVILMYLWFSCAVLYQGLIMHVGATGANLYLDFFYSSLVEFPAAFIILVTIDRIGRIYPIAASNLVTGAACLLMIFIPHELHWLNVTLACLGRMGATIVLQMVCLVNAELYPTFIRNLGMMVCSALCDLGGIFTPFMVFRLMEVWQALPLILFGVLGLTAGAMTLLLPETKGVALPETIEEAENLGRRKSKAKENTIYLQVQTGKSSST
The experiment in a line: Drug uptake in rat Oct1 expressed HEK293 cells at 10 nM at pH 7.4 at 37 degC after 1 min relative to mock cells. Format: ADME, cell-based. The conditions noted are these: HEK293 cells expressing rat Oct1, pH 7.4, read-out: FC. In outline:
(§1)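 Transfected HEK293 cells (antibiotic-selected; DMEM with 10% FBS) plated at 1 × 10^5 cells/cm2 and used after 2 days. Uptake of [3H]ipratropium or [3H]tiotropium (10 nM) for 1 min at pH 7.4, 37°C, in HEPES-buffered saline. Cells washed ice-cold, lysed in Triton X-100, counted by scintillation, normalised to protein. Uptake compared with vector-only Mock cells. n = 4.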

The test system of data set [1] is Kidney. The data set can be described thus: Drug uptake in Wistar rat kidney slice at 10 nM at pH 7.4 at 37 degC after 1 min relative to control in presence 1 mM MPP+. Format: ADME, tissue-based. Details: interact cpd dose 1 mM. The conditions noted are these: pH 7.4, 1 min, 0.01 µM. In outline:
(§2)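 Rat kidney slices incubated with [3H]ipratropium or [3H]tiotropium (10 nM) for 1 min at 37°C and pH 7.4. Each inhibitor given at 1 mM. Adhering water estimated from [14C]inulin uptake. Uptake expressed as percent of control without inhibitor. Mean ± SEM of 4 slices; significance by Student's t-test, p<0.05.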

In data set [2] the test system is Kidney. The experiment in a line: Drug uptake in Wistar rat kidney slice at 10 nM at pH 7.4 at 37 degC after 1 min relative to control in presence of 1 mM imipramine. The conditions noted are these: pH 7.4, 1 min, 0.01 µM. Details: interact cpd dose 1 mM. Format: ADME, tissue-based. In a few lines:
as §2

Data set [3] deals with T2, OCT2 (SLC22A2) (Homo sapiens, UniProt O15244).
T2 sequence (O15244 whole entry): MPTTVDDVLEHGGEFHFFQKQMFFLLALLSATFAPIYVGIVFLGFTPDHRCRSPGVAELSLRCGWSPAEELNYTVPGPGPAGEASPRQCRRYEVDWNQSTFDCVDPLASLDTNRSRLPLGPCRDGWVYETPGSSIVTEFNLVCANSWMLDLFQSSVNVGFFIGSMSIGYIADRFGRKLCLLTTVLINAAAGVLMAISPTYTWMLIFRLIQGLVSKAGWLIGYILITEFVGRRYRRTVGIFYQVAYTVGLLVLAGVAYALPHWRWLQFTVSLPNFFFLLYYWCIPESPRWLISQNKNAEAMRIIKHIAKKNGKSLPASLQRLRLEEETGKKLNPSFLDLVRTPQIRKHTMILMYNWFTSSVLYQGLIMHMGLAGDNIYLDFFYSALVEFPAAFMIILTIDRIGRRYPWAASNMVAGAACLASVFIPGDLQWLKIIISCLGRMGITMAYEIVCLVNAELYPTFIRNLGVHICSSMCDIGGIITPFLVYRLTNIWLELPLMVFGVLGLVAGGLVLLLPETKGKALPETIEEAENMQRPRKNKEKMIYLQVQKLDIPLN
The experiment in a line: Drug uptake in human Oct2 expressed HEK293 cells at 10 nM at pH 7.4 at 37 degC after 1 min relative to mock cells. The conditions noted are these: HEK293 cells expressing human Oct2, pH 7.4, read-out: FC. It is filed as ADME, cell-based. In a few lines:
as §1

Data set [4] concerns the target T3, Oct2 (Slc22a2) (Rattus norvegicus, UniProt Q9R0W2).
T3 sequence (Q9R0W2 whole entry): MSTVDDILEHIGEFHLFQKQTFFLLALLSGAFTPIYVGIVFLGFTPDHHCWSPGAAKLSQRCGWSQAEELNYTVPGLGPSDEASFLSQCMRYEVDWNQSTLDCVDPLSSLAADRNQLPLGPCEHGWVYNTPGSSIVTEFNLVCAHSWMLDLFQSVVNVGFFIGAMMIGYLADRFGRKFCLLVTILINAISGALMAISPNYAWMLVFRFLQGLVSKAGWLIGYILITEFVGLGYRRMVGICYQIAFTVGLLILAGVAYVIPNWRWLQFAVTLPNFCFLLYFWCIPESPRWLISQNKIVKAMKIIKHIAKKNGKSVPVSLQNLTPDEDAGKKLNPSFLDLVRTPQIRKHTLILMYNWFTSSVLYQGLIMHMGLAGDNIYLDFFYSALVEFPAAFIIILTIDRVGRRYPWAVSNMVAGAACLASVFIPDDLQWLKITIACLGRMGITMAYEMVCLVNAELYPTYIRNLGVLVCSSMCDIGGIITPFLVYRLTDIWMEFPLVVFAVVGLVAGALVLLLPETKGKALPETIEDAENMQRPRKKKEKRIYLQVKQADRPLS
The experiment in a line: Drug uptake in rat Oct2 expressed HEK293 cells at 10 nM at pH 7.4 at 37 degC after 1 min relative to mock cells. Format: ADME, cell-based. The following applies: HEK293 cells expressing rat Oct2, pH 7.4, read-out: FC. In outline:
as §1

For data set [5], the system named is Kidney. The experiment in a line: Drug uptake in Wistar rat kidney slice at 10 nM at pH 7.4 at 37 degC after 1 min relative to control in presence of 1 mM estrone 3-sulfate. It is filed as ADME, tissue-based. Details: interact cpd dose 1 mM. The conditions noted are these: pH 7.4, 1 min, 0.01 µM. In a few lines: as §2
For data set [6], the system named is Kidney. The data set can be described thus: Drug uptake in Wistar rat kidney slice at 10 nM at pH 7.4 at 37 degC after 1 min relative to control in presence of 1 mM cimetidine. Also noted: interact cpd dose 1 mM. It is filed as ADME, tissue-based. The following applies: pH 7.4, 1 min, 0.01 µM. In outline: as §2
For data set [7], the system named is Kidney. The experiment in a line: Drug uptake in Wistar rat kidney slice at 10 nM at pH 7.4 at 37 degC after 1 min relative to control in presence of 1 mM TEA+. It is filed as ADME, tissue-based. Also noted: interact cpd dose 1 mM. The following applies: pH 7.4, 1 min, 0.01 µM. In outline:
as §2

Data set [8] has as its system Kidney. The experiment in a line: Drug uptake in Wistar rat kidney slice at 10 nM at pH 7.4 at 37 degC after 1 min. Format: ADME, tissue-based. The following applies: pH 7.4, 1 min, 0.01 µM. In a few lines:
as §2

Data set [9] has as its system Kidney. The experiment in a line: Drug uptake in Wistar rat kidney slice at 10 nM at pH 7.4 at 37 degC after 1 min relative to control in presence of 1 mM PAH. Also noted: interact cpd dose 1 mM. Format: ADME, tissue-based. The following applies: pH 7.4, 1 min, 0.01 µM. In a few lines: as §2
Data set [10] concerns Kidney. The data set can be described thus: Drug uptake in Wistar rat kidney slice at 10 nM at pH 7.4 at 37 degC after 1 min relative to control in presence of ipratropium. It is filed as ADME, tissue-based. The conditions noted are these: pH 7.4, 1 min, 0.01 µM. In a few lines: as §2
Data set [11] concerns Kidney. The experiment in a line: Drug uptake in Wistar rat kidney slice at 10 nM at pH 7.4 at 37 degC after 1 min relative to control in presence of 1 mM quinidine. It is filed as ADME, tissue-based. Also noted: interact cpd dose 1 mM. The following applies: pH 7.4, 1 min, 0.01 µM. In outline: as §2
Data set [12] deals with T4, Solute carrier family 22 member 2 (Rattus norvegicus, UniProt Q9R0W2).
T4 sequence (Q9R0W2 whole entry): T3 sequence (Q9R0W2 whole entry)
The experiment in a line: Binding affinity to rat Oct2 assessed as transporter-mediated drug uptake. Format: ADME. In a few lines: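 [3H]ipratropium (10 nM) uptake into HEK293/rOct2 cells over 30 sec at pH 7.4, 37°C, in HEPES-buffered saline transport buffer. Mock-cell uptake subtracted to give transporter-mediated uptake. Cells lysed in Triton X-100, counted by liquid scintillation, normalised to protein. Km and Vmax from non-linear least-squares fit to Michaelis-Menten equation. n = 4, mean ± SEM.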

Substrate in data set [13]: NCCc1ccc(O)c(O)c1
The data set can be described thus: cells, lysate or membranes named.

For the molecule `C[N+]1(C)[C@@H]2C[C@@H](OC(=O)C(O)(c3cccs3)c3cccs3)C[C@@H]1[C@H]1O[C@H]12.[Br-]`, the figures for the uptake ratio at 1 min, 0.01 µM on Oct1 (Slc22a1), at OCT2 (SLC22A2) [3] and at Oct2 (Slc22a2) [4] were 8.4, 8.5 and 3, respectively. The Drug uptake in the data set on Kidney [1] was found to be 39.8%; in the data set with Kidney [2], 36.7%; in the data set with Kidney [5] it was 104%; in the data set with Kidney [6], 54.5%; in the data set on Kidney [7], 67.3%; in the data set with Kidney [8], 100%. The values for the Drug uptake with Kidney [9], in the data set with Kidney [10] and in the data set on Kidney [11] were 97.4%, 25.6% and 34.9%, respectively.
The term Km denotes the concentration of substrate that gives half-maximal velocity. `C[n+]1ccc(-c2ccccc2)cc1`: in [12], the Km stood at 17 µM.

B1: Solute carrier family 22 member 2 (Rattus norvegicus) (protein)
chain: T3 sequence (Q9R0W2 whole entry)
Turning to B1, the Michaelis-Menten constant (Km) in data set [13] is 650 µM.
